Screening results (PubChem BioAssay)
Hits are enriched below; roughly 1.5% of the tested compounds scored in any of these assays.
T cell modulator: modulators of CD8 T cell-vesicle binding, primary screen, mouse 2C CD8+ T cells, flow cytometry; hit rate 0.068% among 330,000; response (vesicle binding), % at 7 µM; 2C CD8+ T cell-vesicle binding; active compounds read low;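 active means response, share of CD8 T cells binding vesicles, and their 90th percentile fluorescence all below set limits, cut at about 80% in these data, passing the limit was not always enough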;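 further: values below 100% mean blocked vesicle binding to the CD8+ T cells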
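Incubation: binding step 1.5 h, 37 °C, antibody labelling 20 min, ice; system: murine 2C transgenic CD8+ T lymphocytes; technique: cytometric PE anti-B7-1 and Alexa647 anti-CD8 signals after 1% paraformaldehyde fixation; also added: QL9-charged Drosophila Ld/ICAM-1/B7-1 vesicles; control set: naked versus QL9-loaded vesicles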
DSG3 Ab inh: inhibitors of pemphigus antibody binding to DSG3, primary screen, biochemical, bead-based, flow cytometry, scFv-GFP | Desmoglein-3 (Homo sapiens), P32926 | hit rate 0.48% among 310,000 | binding (percent of control), % at 10 µM | AID 588358, 2011 | DSG3-coupled beads, scFv-anti-DSG3-GFP binding; active compounds read low;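 active means binding more than 3 SD below its plate's average and above zero; inconclusive means below that plate limit but binding exactly zero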;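 further: hits lower antibody fragment binding to DSG3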
Target sequence (P32926 whole entry, looked up, the tested form may be a part): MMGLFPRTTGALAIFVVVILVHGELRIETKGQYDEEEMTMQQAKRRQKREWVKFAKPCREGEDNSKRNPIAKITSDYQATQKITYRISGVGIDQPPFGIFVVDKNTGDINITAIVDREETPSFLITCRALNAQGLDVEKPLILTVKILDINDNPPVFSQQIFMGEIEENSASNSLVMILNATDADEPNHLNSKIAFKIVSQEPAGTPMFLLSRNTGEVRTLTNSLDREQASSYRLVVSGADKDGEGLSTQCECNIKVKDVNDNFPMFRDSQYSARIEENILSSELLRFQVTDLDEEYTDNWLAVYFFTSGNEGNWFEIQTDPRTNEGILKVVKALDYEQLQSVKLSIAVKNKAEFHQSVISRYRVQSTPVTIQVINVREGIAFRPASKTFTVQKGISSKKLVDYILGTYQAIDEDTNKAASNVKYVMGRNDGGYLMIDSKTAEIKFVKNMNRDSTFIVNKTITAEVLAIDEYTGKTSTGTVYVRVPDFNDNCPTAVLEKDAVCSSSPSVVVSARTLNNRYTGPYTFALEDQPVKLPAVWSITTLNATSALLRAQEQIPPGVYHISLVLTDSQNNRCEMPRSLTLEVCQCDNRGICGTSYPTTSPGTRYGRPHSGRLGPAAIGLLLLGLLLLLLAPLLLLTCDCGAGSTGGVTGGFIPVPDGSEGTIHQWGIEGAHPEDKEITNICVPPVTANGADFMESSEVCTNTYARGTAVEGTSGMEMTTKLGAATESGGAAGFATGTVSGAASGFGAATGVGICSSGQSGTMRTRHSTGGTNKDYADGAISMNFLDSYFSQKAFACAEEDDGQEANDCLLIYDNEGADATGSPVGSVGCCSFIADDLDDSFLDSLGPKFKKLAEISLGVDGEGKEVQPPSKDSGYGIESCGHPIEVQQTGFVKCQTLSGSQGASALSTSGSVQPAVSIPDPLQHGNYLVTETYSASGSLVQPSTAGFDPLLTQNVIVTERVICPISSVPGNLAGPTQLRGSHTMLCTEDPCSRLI
LANA-H2A inh: blockers of LANA interaction with H2A/H2B – biochemical, FP readout, HTS, primary screen. Protein LANA1 (Human herpesvirus 8 type P (isolate GK18)), Q9QR71. inhibition, % (concentration not given with the values). AID 2629, 2010. cell-free LANA-H2A/H2B peptide, fluorescence polarization. hit rate 0.6% among 320,000; in the data active means inhibition mostly above about 10%, no sharp cut-off; inactive means mostly below about 6.7%
HDAC3 inhib: HDAC3 deacetylase inhibitors, primary screen, biochemical, fluorescence, cell-free homogeneous; inhibition, % at 8.3 µM; Histone deacetylase 3 (Homo sapiens), O15379; recombinant HDAC3, fluorogenic peptide/trypsin coupled; AID 2718, 2010; hit rate 0.15% among 320,000; in the data active means inhibition above about 26%, passing the limit was not always enough; inconclusive means no clear call, values can overlap the other calls
Arrestin-AP2 inh: inhibitors of beta-arrestin/AP2 binding, primary screen, biochemical, GPCR trafficking, flow cytometry | beta-arrestin 1 C-terminal peptide binding to AP2 beta2-adaptin appendage (human) | FITC-arrestin peptide / GST-AP2 beads; AP2 beta2 appendage carries R879A mutation | inhibition, % at 10 µM | hit rate 0.31% among 340,000;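 active means inhibition above a set limit, near 3 SD of compounds lacking own fluorescence, cut at about 54% in these data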
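Assay system: GST-AP2 R879A bound to glutathione beads, E. coli-expressed; Medium: PBS with 0.05% Tween 20 and 0.1% BSA; Also added: fluorescein-tagged arrestin peptide at 50 nM final; Timing: 12 min plus 1 h, RT; Measured by: flow cytometry, FL1 (488/535 nm); Evaluation: percent drop in bead-associated FITC signal.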
Arr-AP2 CP1: inhibitors of arrestin peptide binding to AP2, confirmation, biochemical, cherry pick 1, flow cytometry beads; shares compounds with Arrestin-AP2 inh; GST-AP2 beads, FITC arrestin peptide binding; GST-fused beta2-adaptin appendage, R879A mutant; inhibition, % at 10 µM; hit rate 2% among 1,300;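 active means inhibition above a set limit, roughly 3 SD of non-fluorescent compound noise, cut at about 38% in these data; inactive means inhibition at or below that limit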;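 further: loss of bead fluorescence from 50 nM FITC arrestin peptide bound to appendage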
GST GSH counter: GST-fluorescein capture on glutathione beads, confirmation, artefact control for arrestin-AP2 inhibitor project, biochemical, cherry pick 1, flow cytometry. shares compounds with Arrestin-AP2 inh. GST-fluorescein binding to GSH beads, fluorescence, counter-screen. inhibition, % at 10 µM. hit rate 2% among 1,300;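 active means inhibition above 50%, about 3 SD of the inhibition seen with non-fluorescent compounds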;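 further: fluorescein maleimide labelled GST captured on 4 micron glutathione beads; higher means more loss of bead fluorescence from quenching or blocked binding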
Of the large screens only hits and unclear results are named; the others gave an inactive call (follow-up assays come after a bar, where shown).

COc1ccc(NC(=O)c2ccc(S(=O)(=O)C(F)F)cc2)c(OC)c1	Arrestin-AP2 inh 60 | Arr-AP2 CP1 inactive | GST GSH counter inactive
O=C(NCCCN1CCCC1)c1ccc2c(c1)N(Cc1cccc(Cl)c1)C(=O)c1ccccc1S2=O (stereo not drawn)	none (no result: DSG3 Ab inh)
COc1ccccc1NS(=O)(=O)c1cccc(C(=O)NCC2(N(C)C)CCCCC2)c1	none | Arr-AP2 CP1 inactive | GST GSH counter inactive
CC1(c2ccccc2)NC(=O)N(CC(=O)NCc2cccc(Cl)c2)C1=O (stereo not drawn)	none
COc1ccccc1OCCNC(=O)c1cccc(S(=O)(=O)N2CC(C)OC(C)C2)c1 (stereo not drawn)	none
C[C@H](CO)N1C[C@H](C)[C@@H](CN(C)C(=O)NC2CCCCC2)Oc2c(NC(=O)Cc3ccccc3)cccc2C1=O	none
CCOc1ccc(NC(=O)Nc2cnccn2)cc1	none | Arr-AP2 CP1 inactive | GST GSH counter inactive
O=C(NCCN1CCOCC1)c1ccc2c(c1)N(Cc1ccccc1)C(=O)c1ccccc1S2	Arrestin-AP2 inh 62 | Arr-AP2 CP1 inactive | GST GSH counter inactive
COc1ccc(CC(=O)Nc2c3c(nn2-c2cccc(Cl)c2)CS(=O)(=O)C3)cc1	none
Cc1cccc(C)c1NC(=O)CN(C)C(=O)C1CC1C (stereo not drawn)	none (no result: LANA-H2A inh, HDAC3 inhib)
COc1ccc(-c2nn(-c3ccccc3)cc2/C=C(\C#N)S(=O)(=O)c2ccccc2)cc1OC	Arrestin-AP2 inh 78 | Arr-AP2 CP1 inactive | GST GSH counter inactive
CC(Sc1ccc(Cl)cc1)C(=O)NCC(c1ccco1)N1CCCCC1 (stereo not drawn)	DSG3 Ab inh inconclusive, HDAC3 inhib inconclusive
CCn1c(=O)n(CC)c2cc(N3CCCC3)c(NC(=O)c3ccc(C)cc3)cc21	HDAC3 inhib inconclusive (no result: DSG3 Ab inh) | Arr-AP2 CP1 inactive
O=c1c2ccccc2on1-c1ccccc1	none (no result: T cell modulator, LANA-H2A inh, HDAC3 inhib, Arrestin-AP2 inh)
CC(C)Nc1nnc(SC(C)C(=O)Nc2ccc(Cl)cn2)s1 (stereo not drawn)	Arrestin-AP2 inh 55 | Arr-AP2 CP1 inactive | GST GSH counter inactive
O=C(Nc1cccc(S(=O)(=O)N2CCCCC2)c1)c1cc(=O)[nH]c2ccccc12	none (no result: DSG3 Ab inh) | Arr-AP2 CP1 inactive | GST GSH counter inactive
COc1cccc(NC(=O)CCCn2c(=O)[nH]c3ccccc3c2=O)c1	none | Arr-AP2 CP1 inactive | GST GSH counter inactive
Cc1c(NC(=O)c2cccc(S(=O)(=O)N(C)c3ccccc3)c2)c(=O)n(-c2ccccc2)n1C	none (no result: T cell modulator, LANA-H2A inh, HDAC3 inhib)
COc1cccc(/C=N/NC(=O)CC(=O)NCCc2ccccc2)c1OC	none (no result: DSG3 Ab inh)
CC(C)(C)OC(=O)NCCCC[C@H](NC(=O)c1[nH]cnc1C(=O)Nc1ccc(Cl)cc1)C(=O)OC(C)(C)C	HDAC3 inhib inconclusive (no result: Arrestin-AP2 inh)
O=C(CSc1ccc(-c2ccccc2)nn1)NC1CCCCC1	Arrestin-AP2 inh 63 | Arr-AP2 CP1 inactive | GST GSH counter inactive
CCOC(=O)C1=C(COC(=O)C(CC)Oc2ccccc2)NC(=O)NC1C (stereo not drawn)	none | Arr-AP2 CP1 inactive | GST GSH counter inactive
Cc1cc(-c2ccc(C)c(S(=O)(=O)Nc3cc(C)on3)c2)on1	none
O=C(CSc1nc2ccccc2c(=O)[nH]1)Nc1ccc(C(=O)O)cc1	none (no result: DSG3 Ab inh)
COC(=O)c1ccc(NC(=O)CN2C(=O)C3C4C=CC(C4)C3C2=O)cc1 (stereo not drawn)	Arrestin-AP2 inh 59 (no result: LANA-H2A inh, HDAC3 inhib) | Arr-AP2 CP1 inactive | GST GSH counter inactive
O=C(Nc1cccc(S(=O)(=O)N2CCOCC2)c1)c1ccc(=O)[nH]c1	none | Arr-AP2 CP1 inactive | GST GSH counter inactive
NC(=O)[C@@H]1CCCN1Cc1c(C(=O)N2CCN(C3CCCCC3)CC2)nc2ccccn12	Arrestin-AP2 inh 54 | Arr-AP2 CP1 inactive | GST GSH counter inactive
CC(SC1=Nc2ccccc2C2CC=NN12)C(=O)NC1(C#N)CCCCC1 (stereo not drawn)	none
CC(=O)OC(COc1ccccc1)Cn1cnc2ccccc21 (stereo not drawn)	Arrestin-AP2 inh 55 (no result: HDAC3 inhib) | Arr-AP2 CP1 inactive | GST GSH counter inactive
COc1ccccc1NS(=O)(=O)c1cc(N=N/C(C(=O)Nc2ccc(Cl)cc2)=C(/C)O)ccc1C	none
CCOC(=O)c1c(C(=O)OCC)c(C)n(N2C(=O)CSC2=S)c1C	Arrestin-AP2 inh 60 | Arr-AP2 CP1 inactive | GST GSH counter inactive
CN(CC(=O)Nc1ccccc1Cl)C(=O)Cn1cnc2ccccc2c1=O	none (no result: T cell modulator, LANA-H2A inh, HDAC3 inhib)
Cc1ccccc1NS(=O)(=O)c1ccc(C(=O)NCC(c2ccccc2)N(C)C)cc1 (stereo not drawn)	none (no result: DSG3 Ab inh)
COc1ccc(/C=N/OC/C(O)=C(\C#N)c2nc3ccccc3[nH]2)cc1	none
COc1ccc(NC(=O)/C(=C\c2ccco2)NC(=O)c2ccco2)cc1	none (no result: DSG3 Ab inh)
CCOc1cc(/C=C2\N=C(C)OC2=O)cc(Br)c1OCC(=O)OC	none
O=C(O)c1ccc(OS(=O)(=O)c2ccc(Cl)s2)cc1	DSG3 Ab inh inconclusive (no result: T cell modulator, LANA-H2A inh, HDAC3 inhib)
Cc1c(C(=O)NC(C)C)oc2c1-c1[nH]ncc1CC2	Arrestin-AP2 inh 104 | Arr-AP2 CP1 inactive | GST GSH counter inactive
COc1ccc(CN(C)CC(=O)Nc2cc3oc4ccccc4c3cc2OC)c(OC)c1	none | Arr-AP2 CP1 inactive | GST GSH counter inactive
Cc1cc(NC(=O)c2cc(-c3ccc(C)s3)nc3ccccc23)no1	Arrestin-AP2 inh 103 | Arr-AP2 CP1 inactive | GST GSH counter inactive
COc1ccc(CCC(=O)N2CCN(S(=O)(=O)c3cccc(Cl)c3)CC2)cc1	Arrestin-AP2 inh 56 | Arr-AP2 CP1 inactive | GST GSH counter inactive
CCN(CC)S(=O)(=O)c1ccc(=O)n(CC(=O)N2CCCc3cc(C)ccc32)c1	none
COc1cc(Cl)c(C)cc1NC(=O)c1ccc(S(C)(=O)=O)cc1	Arrestin-AP2 inh 55 | Arr-AP2 CP1 inactive | GST GSH counter inactive
O=C(COC(=O)CNC(=O)c1ccccc1)NC(=O)NC1CCCCC1	none
CC1CCN(C(=O)c2cc(S(=O)(=O)N3CCOCC3)ccc2N2CCCC2)CC1	none | Arr-AP2 CP1 inactive | GST GSH counter inactive
O=C(Cn1c(=O)[nH]c2ccccc2c1=O)Nc1ccc2c(c1)OCCO2	none | Arr-AP2 CP1 inactive | GST GSH counter inactive
Cc1c(C=Nc2ccc(S(=O)(=O)N(C)C)cc2)c(O)[nH]c(=O)c1C#N	none
COc1cc(OC)cc(C(=O)Nc2ccc(S(=O)(=O)Nc3ncccn3)cc2)c1	Arrestin-AP2 inh 55 | Arr-AP2 CP1 inactive | GST GSH counter inactive
